Assay results from ChEMBL document CHEMBL4689842, “EUbOPEN Chemogenomics Library wave 1” (2021).

System: Fibroblast
Assay: Multiplex assay against human fibroblast
Assay type: toxicity, cell-based
In short: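 Phenotypes for tubulin, mitochondrial mass and membrane permeability are expressed as per cents of healthy-nucleus cells. Cells were stained live at seeding with Hoechst33342, BioTracker Green Microtubule Cytoskeleton Dye, MitoTracker Red and Annexin V Alexa Fluor 680, then imaged after compound addition on a CQ1 microscope at 37°C and 5% CO2. Machine-learning gating in CellPathfinder separated Hoechst high-intensity objects from normal cells, divided normal cells by nuclear state (healthy, pyknosed, fragmented) and divided pyknosed cells into mitotic or apoptotic.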

[1] = 12 h, 1 µM, compound concentration 1 uM, replicate 1
[2] = 12 h, 1 µM, compound concentration 1 uM, replicate 2
[3] = 12 h, 10 µM, compound concentration 10 uM, replicate 1
[4] = 12 h, 10 µM, compound concentration 10 uM, replicate 2
[5] = 24 h, 1 µM, compound concentration 1 uM, replicate 1
[6] = 24 h, 1 µM, compound concentration 1 uM, replicate 2
[7] = 24 h, 10 µM, compound concentration 10 uM, replicate 1
[8] = 24 h, 10 µM, compound concentration 10 uM, replicate 2
[9] = 48 h, 1 µM, compound concentration 1 uM, replicate 1
[10] = 48 h, 1 µM, compound concentration 1 uM, replicate 2
[11] = 48 h, 10 µM, compound concentration 10 uM, replicate 1
[12] = 48 h, 10 µM, compound concentration 10 uM, replicate 2

## CC1=C(C(=O)Nc2cc3cn[nH]c3cc2F)C(c2ccc(C(F)(F)F)cc2)CC(=O)N1 (stereo not drawn)
[1]
  Population Apoptotic (%): 78%
  Population Fragmented Nuclei (%): 29%
  Population Healthy Nuclei (%): 41%
  Population Hoechst High Intensity Objects (%): 12%
  Population Membrane Permeable-Phenotype (%): 20%
  Population Mitochondria Different-Phenotype (%): 6%
  Population Mitotic Cells (%): 21%
  Population Normal (%): 87%
  Population Pyknosed Nuclei (%): 29%
  Population Tubulin-Different-Phenotype (%): 31%
  Total Cell Count: 124
[2]
  Population Apoptotic (%): 50%
  Population Fragmented Nuclei (%): 2%
  Population Healthy Nuclei (%): 93%
  Population Hoechst High Intensity Objects (%): 10%
  Population Membrane Permeable-Phenotype (%): 4%
  Population Mitochondria Different-Phenotype (%): 9%
  Population Mitotic Cells (%): 50%
  Population Normal (%): 89%
  Population Pyknosed Nuclei (%): 4%
  Population Tubulin-Different-Phenotype (%): 14%
  Total Cell Count: 76
[3]
  Population Apoptotic (%): 55%
  Population Fragmented Nuclei (%): 25%
  Population Healthy Nuclei (%): 46%
  Population Hoechst High Intensity Objects (%): 9%
  Population Membrane Permeable-Phenotype (%): 24%
  Population Mitochondria Different-Phenotype (%): 11%
  Population Mitotic Cells (%): 44%
  Population Normal (%): 90%
  Population Pyknosed Nuclei (%): 27%
  Population Tubulin-Different-Phenotype (%): 50%
  Total Cell Count: 144
[4]
  Population Apoptotic (%): 50%
  Population Fragmented Nuclei (%): 21%
  Population Healthy Nuclei (%): 70%
  Population Membrane Permeable-Phenotype (%): 5%
  Population Mitochondria Different-Phenotype (%): 12%
  Population Mitotic Cells (%): 50%
  Population Pyknosed Nuclei (%): 7%
  Population Tubulin-Different-Phenotype (%): 25%
  Total Cell Count: 97
[5]
  Population Apoptotic (%): 54%
  Population Fragmented Nuclei (%): 20%
  Population Healthy Nuclei (%): 56%
  Population Hoechst High Intensity Objects (%): 18%
  Population Membrane Permeable-Phenotype (%): 35%
  Population Mitochondria Different-Phenotype (%): 1%
  Population Mitotic Cells (%): 45%
  Population Normal (%): 81%
  Population Pyknosed Nuclei (%): 23%
  Population Tubulin-Different-Phenotype (%): 25%
  Total Cell Count: 127
[6]
  Population Apoptotic (%): 42%
  Population Fragmented Nuclei (%): 7%
  Population Healthy Nuclei (%): 86%
  Population Hoechst High Intensity Objects (%): 4%
  Population Membrane Permeable-Phenotype (%): 10%
  Population Mitochondria Different-Phenotype (%): 13%
  Population Mitotic Cells (%): 57%
  Population Normal (%): 95%
  Population Pyknosed Nuclei (%): 6%
  Population Tubulin-Different-Phenotype (%): 16%
  Total Cell Count: 93
[7]
  Population Apoptotic (%): 40%
  Population Fragmented Nuclei (%): 25%
  Population Healthy Nuclei (%): 54%
  Population Hoechst High Intensity Objects (%): 9%
  Population Membrane Permeable-Phenotype (%): 22%
  Population Mitochondria Different-Phenotype (%): 8%
  Population Mitotic Cells (%): 59%
  Population Normal (%): 90%
  Population Pyknosed Nuclei (%): 19%
  Population Tubulin-Different-Phenotype (%): 40%
  Total Cell Count: 125
[8]
  Population Apoptotic (%): 75%
  Population Fragmented Nuclei (%): 23%
  Population Healthy Nuclei (%): 68%
  Population Hoechst High Intensity Objects (%): 6%
  Population Membrane Permeable-Phenotype (%): 4%
  Population Mitochondria Different-Phenotype (%): 14%
  Population Mitotic Cells (%): 25%
  Population Normal (%): 93%
  Population Pyknosed Nuclei (%): 8%
  Population Tubulin-Different-Phenotype (%): 29%
  Total Cell Count: 119
[9]
  Population Apoptotic (%): 66%
  Population Fragmented Nuclei (%): 33%
  Population Healthy Nuclei (%): 48%
  Population Hoechst High Intensity Objects (%): 11%
  Population Membrane Permeable-Phenotype (%): 19%
  Population Mitochondria Different-Phenotype (%): 5%
  Population Mitotic Cells (%): 33%
  Population Normal (%): 88%
  Population Pyknosed Nuclei (%): 18%
  Population Tubulin-Different-Phenotype (%): 14%
  Total Cell Count: 131
[10]
  Population Apoptotic (%): 33%
  Population Fragmented Nuclei (%): 31%
  Population Healthy Nuclei (%): 65%
  Population Hoechst High Intensity Objects (%): 22%
  Population Membrane Permeable-Phenotype (%): 6%
  Population Mitochondria Different-Phenotype (%): 0%
  Population Mitotic Cells (%): 66%
  Population Normal (%): 77%
  Population Pyknosed Nuclei (%): 3%
  Population Tubulin-Different-Phenotype (%): 23%
  Total Cell Count: 127
[11]
  Population Apoptotic (%): 46%
  Population Fragmented Nuclei (%): 33%
  Population Healthy Nuclei (%): 54%
  Population Hoechst High Intensity Objects (%): 11%
  Population Membrane Permeable-Phenotype (%): 26%
  Population Mitochondria Different-Phenotype (%): 4%
  Population Mitotic Cells (%): 53%
  Population Normal (%): 88%
  Population Pyknosed Nuclei (%): 11%
  Population Tubulin-Different-Phenotype (%): 23%
  Total Cell Count: 130
[12]
  Population Apoptotic (%): 62%
  Population Fragmented Nuclei (%): 26%
  Population Healthy Nuclei (%): 65%
  Population Membrane Permeable-Phenotype (%): 7%
  Population Mitochondria Different-Phenotype (%): 1%
  Population Mitotic Cells (%): 37%
  Population Pyknosed Nuclei (%): 8%
  Population Tubulin-Different-Phenotype (%): 22%
  Total Cell Count: 109
